Experiments:
[1] = test system: Hepatitis C virus; test: Resistance index, ratio of EC50 for Hepatitis C virus subtype 1a H77 subgenomic replicon expressing NS5A L31V mutant infected in human HuH7 cells to EC50 for Hepatitis C virus subtype 1a H77 subgenomic replicon expressing NS5A infected in human HuH7 cells; format: functional, Hepacivirus hominis
[2] = Toxicity in mouse assessed as reduction in body weight at 300 mg/kg, po administered for 14 days and measured on day 14; format: organism-based; details: in vivo, 336 h
Method in brief: (§1)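 Mice randomised after acclimation into two groups of 5 males and 5 females. Compound at 300 mg/kg or vehicle alone given once daily by oral gavage for 14 days. Clinical signs observed daily. Body weight and food intake recorded on day 1, then twice weekly. Animals killed after the 14th dose.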

[3] = Drug distribution in rat liver at 10 mg/kg, po incubated for 0.5 hrs by UPLC-MS/MS analysis; format: ADME, organism-based; details: read-out: Drug uptake
Method in brief: (§2)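 Oral dosing in mice and rats; compound measured in plasma and liver by UPLC-MS/MS at each time point, n = 3 (mean ± SD). LPR is mean liver concentration divided by mean plasma concentration.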

[4] = Cytotoxicity against human HuH7 cells assessed as reduction in cell viability incubated for 3 days by luciferase reporter gene assay; format: cell-based, Huh-7
[5] = Ratio of drug distribution in mouse liver to drug distribution in mouse plasma measured after 24 hrs by UPLC-MS/MS analysis; format: ADME, cell-free; method in brief: as §2
[6] = test system: Hepatitis C virus; test: Resistance index, ratio of EC50 for Hepatitis C virus subtype 1a H77 subgenomic replicon expressing NS5A L31M mutant infected in human HuH7 cells to EC50 for Hepatitis C virus subtype 1a H77 subgenomic replicon expressing NS5A infected in human HuH7 cells; format: functional, Hepacivirus hominis
Method in brief: (§3)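 NS5A resistance-associated variants introduced into GT1a-H77 or GT1b-Con1 replicons. In transient assays, each variant replicon was electroporated into a Huh-7-derived cell line. Inhibition measured as drop in luciferase signal. Percent inhibition computed per concentration; EC50 from 4-parameter logistic nonlinear fit. Fold resistance is variant EC50 relative to the matching reference replicon.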

[7] = MRT in dog at 5 mg/kg, po by UPLC-MS/MS analysis; format: ADME, organism-based, Canis lupus familiaris; details: in vivo
[8] = Cmax in mouse at 10 mg/kg, po by UPLC-MS/MS analysis; format: ADME, organism-based; design: dose 10 mg/kg, route oral; details: in vivo
Method in brief: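 Overnight-fasted mice given a single 10 mg/kg oral dose in 2:2:96 (v/v) alcohol : Tween 80 : glucose injection. Plasma levels by UPLC-MS/MS. Bioavailability derived against a 2 mg/kg iv arm using the same formulation diluted 2.5 times with 10% glucose injection.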

[9] = Drug distribution in rat liver at 10 mg/kg, po incubated for 8 hrs by UPLC-MS/MS analysis; format: ADME, organism-based; details: read-out: Drug uptake; method in brief: as §2
[10] = test system: Hepatitis C virus; test: Antiviral activity against Hepatitis C virus subtype 1a H77 subgenomic replicon expressing NS5A Y93H mutant infected in human HuH7 cells assessed as reduction in viral replication incubated for 3 days by luciferase reporter gene assay; format: functional, organism-based, Hepacivirus hominis; details: subtype 1a H77, Huh-7, 72 h; method in brief: as §3
[11] = test system: Hepatitis C virus; test: Resistance index, ratio of EC50 for Hepatitis C virus subtype 1a H77 subgenomic replicon expressing NS5A Q30K mutant infected in human HuH7 cells to EC50 for Hepatitis C virus subtype 1a H77 subgenomic replicon expressing NS5A infected in human HuH7 cells; format: functional, Hepacivirus hominis
[12] = test system: Hepatitis C virus; test: Antiviral activity against Hepatitis C virus subtype 1b Con1 replicon expressing NS5A L31W mutant infected in human HuH7 cells assessed as reduction in viral replication incubated for 3 days by luciferase reporter gene assay; format: functional, organism-based, Hepacivirus hominis; details: subtype 1b Con1, Huh-7, 72 h; method in brief: as §3
[13] = test system: Hepatitis C virus; test: Antiviral activity against Hepatitis C virus subtype 2a subgenomic replicon expressing NS5A infected in human HuH7 cells assessed as reduction in viral replication incubated for 3 days by luciferase reporter gene assay; format: functional, organism-based, Hepacivirus hominis; details: Huh-7, 72 h
[14] = test system: Hepatitis C virus; test: Antiviral activity against Hepatitis C virus subtype 1a H77 subgenomic replicon expressing NS5A L31M mutant infected in human HuH7 cells assessed as reduction in viral replication incubated for 3 days by luciferase reporter gene assay; format: functional, organism-based, Hepacivirus hominis; details: subtype 1a H77, Huh-7, 72 h; method in brief: as §3
[15] = Toxicity in mouse assessed as abnormality on organs at 300 mg/kg, po administered for 14 days and measured on day 14; format: organism-based; details: in vivo, 336 h; method in brief: as §1
[16] = test system: Hepatitis C virus; test: Antiviral activity against Hepatitis C virus subtype 1a H77 subgenomic replicon expressing NS5A Q30E mutant infected in human HuH7 cells assessed as reduction in viral replication incubated for 3 days by luciferase reporter gene assay; format: functional, organism-based, Hepacivirus hominis; details: subtype 1a H77, Huh-7, 72 h; method in brief: as §3
[17] = test system: Hepatitis C virus; test: Antiviral activity against Hepatitis C virus subtype 1a H77 subgenomic replicon expressing NS5A L31V mutant infected in human HuH7 cells assessed as reduction in viral replication incubated for 3 days by luciferase reporter gene assay; format: functional, organism-based, Hepacivirus hominis; details: subtype 1a H77, Huh-7, 72 h; method in brief: as §3
[18] = Drug distribution in rat plasma at 10 mg/kg, po incubated for 3 hrs by UPLC-MS/MS analysis; format: ADME, organism-based; method in brief: as §2
[19] = test system: Hepatitis C virus; test: Antiviral activity against Hepatitis C virus subtype 6a subgenomic replicon expressing NS5A infected in human HuH7 cells assessed as reduction in viral replication incubated for 3 days by luciferase reporter gene assay; format: functional, organism-based, Hepacivirus hominis; details: Huh-7, 72 h
Method in brief: (§4)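 HCV replicon cell assay; inhibition of replication read as decrease in luciferase signal. Percent inhibition computed at each compound concentration; EC50 (pM) from nonlinear regression fit to a 4-parameter logistic equation. Values are means of triplicate wells, with each experiment run at least twice.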

[20] = test system: Hepatitis C virus; test: Resistance index, ratio of EC50 for Hepatitis C virus subtype 1b Con1 subgenomic replicon expressing NS5A P32L mutant infected in human HuH7 cells to EC50 for Hepatitis C virus subtype 1b Con1 subgenomic replicon expressing NS5A infected in human HuH7 cells; format: functional, Hepacivirus hominis
[21] = test system: Hepatitis C virus; test: Antiviral activity against Hepatitis C virus subtype 1a H77 subgenomic replicon expressing NS5A infected in human HuH7 cells assessed as reduction in viral replication incubated for 3 days by luciferase reporter gene assay; format: functional, organism-based, Hepacivirus hominis; details: subtype 1a H77, Huh-7, 72 h; method in brief: as §4
[22] = Toxicity in mouse assessed as effect on hepatological parameters at 300 mg/kg, po administered for 14 days and measured on day 14; format: organism-based; details: in vivo, 336 h; method in brief: as §1
[23] = Drug distribution in mouse liver at 10 mg/kg, po incubated for 0.5 hrs by UPLC-MS/MS analysis; format: ADME, organism-based; details: read-out: Drug uptake; method in brief: as §2
[24] = test system: Hepatitis C virus; test: Resistance index, ratio of EC50 for Hepatitis C virus subtype 1b Con1 subgenomic replicon expressing NS5A Y93H mutant infected in human HuH7 cells to EC50 for Hepatitis C virus subtype 1b Con1 subgenomic replicon expressing NS5A infected in human HuH7 cells; format: functional, Hepacivirus hominis
[25] = test system: Hepatitis C virus; test: Antiviral activity against Hepatitis C virus subtype 1b Con1 replicon expressing NS5A Y93H mutant infected in human HuH7 cells assessed as reduction in viral replication incubated for 3 days by luciferase reporter gene assay; format: functional, organism-based, Hepacivirus hominis; details: subtype 1b Con1, Huh-7, 72 h; method in brief: as §3
[26] = Drug distribution in mouse liver at 10 mg/kg, po incubated for 24 hrs by UPLC-MS/MS analysis; format: ADME, organism-based; details: read-out: Drug uptake; method in brief: as §2
[27] = Ratio of drug distribution in mouse liver to drug distribution in mouse plasma measured after 3 hrs by UPLC-MS/MS analysis; format: ADME, cell-free; method in brief: as §2
[28] = test system: Hepatitis C virus; test: Antiviral activity against Hepatitis C virus subtype 5a subgenomic replicon expressing NS5A infected in human HuH7 cells assessed as reduction in viral replication incubated for 3 days by luciferase reporter gene assay; format: functional, organism-based, Hepacivirus hominis; details: Huh-7, 72 h
[29] = test system: Hepatitis C virus; test: Resistance index, ratio of EC50 for Hepatitis C virus subtype 1b Con1 subgenomic replicon expressing NS5A L31V mutant infected in human HuH7 cells to EC50 for Hepatitis C virus subtype 1b Con1 subgenomic replicon expressing NS5A infected in human HuH7 cells; format: functional, Hepacivirus hominis

With `COC(=O)N[C@H](C(=O)N1CCC[C@H]1C(=O)Nc1ccc([C@@H]2CC[C@@H](c3ccc(NC(=O)[C@@H]4CCCN4C(=O)[C@@H](NC(=O)OC)[C@@H](C)OC)cc3)N2c2cc(F)c(N3CC[Si](C)(C)CC3)c(F)c2)cc1)[C@@H](C)OC` the “Ratio EC50” value [1] was 23, the Activity [2] was “Non-Toxic” and the concentration at 0.5 h [3] was 359 ng/g. The CC50 at 72 h [4] was > 50000 nM, the Kp at 24 h [5] was 17.9 and the “Ratio EC50” value [6] was 9.9. It also gave an MRT [7] of 17.5 h, a Cmax [8] of 454 ng/mL and a concentration at 8 h [9] of 293 ng/g. The EC50 [10] was > 1 nM, the “Ratio EC50” value [11] was 30.5 and the EC50 [12] was 0.0191 nM. For the same molecule, the EC50 [13] was 0.00038 nM, the EC50 [14] was 0.0122 nM and the Activity [15] was “Non-Toxic”. The EC50 [16] was 0.216 nM, the EC50 [17] was 0.027 nM and the concentration at 3 h [18] was 45.2 ng/mL. The EC50 [19] was 0.017 nM, the “Ratio EC50” value [20] was 1 and the EC50 [21] was 0.0012 nM. For the same molecule, the Activity [22] was “Non-Toxic”, the concentration at 0.5 h [23] was 436 ng/g and the “Ratio EC50” value [24] was 12.2. For the same molecule, the EC50 [25] was 0.0204 nM, the concentration at 24 h [26] was 625 ng/g and the Kp at 3 h [27] was 24.6. For the same molecule, the EC50 [28] was 0.0016 nM and the “Ratio EC50” value [29] was 2.3.

— ChEMBL document CHEMBL4402601, “Discovery of a Silicon-Containing Pan-Genotype Hepatitis C Virus NS5A Inhibitor” (J Med Chem, 2020)
